Measured values reported in the RNAGym collection of RNA variant scans (doi:10.1126/science.aae0568).
This sample holds only a part of the variants without activity.

B1: tRNA (parent)
chain: GUUCCGUUGGCGUAAUGGUAACGCGUCUCCCUCCUAAGGAGAAGACUGCGGGUUCGAGUCCCGUACGGAACG

Variants of: B1
Test: yeast fitness relative to wild type (ratio to wild type); higher = fitter; tRNA-Arg(CCU), competitive growth, 37 C, YPD
Outline: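 Start and end populations of a pooled competition were compared by 100-nucleotide paired-end sequencing of gene amplicons. The Saccharomyces cerevisiae strains carried tRNA-Arg(CCU) gene variants at the native genomic locus, synthesised with a 3% per-site mutation rate at 69 sites, and competed in YPD at 37°C for 24 hours in six parallel replicates. Darwinian fitness relative to wild type was based on the change in genotype frequencies. Genotypes required ≥ 100 starting reads, and estimates < 0.5 were set to 0.5.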

Point of comparison: C29U U64A, yeast fitness 0.677. Against it:
- C30U A57G A70U — lower, 0.558
- C30U G50A — higher, 0.83
- C30U G39C G50A — lower, ≤ 0.5
- C29U U53A C61U U64C — lower, ≤ 0.5
- C30A C31A C49U C55G — lower, 0.672
- C30G C34G — lower, ≤ 0.5
- C30U A45C A65U — lower, ≤ 0.5
- C30A A42C A69G — lower, ≤ 0.5
- C30A U54C G63A — lower, 0.601
- C30U C31U A37G A43G G52A — lower, ≤ 0.5
- C30U C31U C34A — lower, 0.601
- C30G A43C — lower, 0.549
- C30G A43U — lower, 0.635
- C30A C31U — higher, 1
- C30A C33G A40G — lower, ≤ 0.5
- C30U G38C G63A A70G — lower, ≤ 0.5
- C30A A37G C46U A57C — lower, ≤ 0.5
- C30A G38C — higher, 0.851
- C30U C46A A70C — higher, 0.82
- C30A A45U C55U — lower, 0.589
- C30A G56A C66G — lower, ≤ 0.5
- C30A U35C — higher, 0.93
- C30A C31U U59C — higher, 0.983
- C30A A36U — higher, 0.697
- C30A A36C — lower, 0.579
- C30U G44A G48C — lower, ≤ 0.5
- C30U A57G — higher, 0.709
- C30G C60A C66U — lower, 0.551
- C30G C46U A65C — lower, ≤ 0.5
- C30U C62G — higher, 0.855
- C30U C62A — higher, 0.798
- C30G A40U A70U — lower, 0.526
- C30A A36U G39A A45G G63U — lower, ≤ 0.5
- C30U A40U A70C — lower, 0.56
- C30A U59G — higher, 0.775
- C30G C33G A36C A37U A43U — lower, ≤ 0.5
- C30G G51C C61G — lower, ≤ 0.5
- C30A C31A G38A C49U G52A — lower, ≤ 0.5
- C30A A42U C49U U59C A69C — lower, 0.557
- C30U A36G G44A C66U — lower, ≤ 0.5
- C30A A42C G58A — lower, ≤ 0.5
- C30A C66U — higher, 0.847
- C30G G48A U53C — lower, ≤ 0.5
- C30A U64G — higher, 0.793
- C30U A69C — higher, 0.773
- C30U A69U — higher, 0.879
- C30U A69G — higher, 0.947
- C30U C46G C49U — lower, 0.641
- C30U G41C A45U — lower, ≤ 0.5
- C30A C46A A57G C60A — lower, ≤ 0.5
- C30G C46G A57U C66U A70U — lower, ≤ 0.5
- C30U C31U A42U G67A — lower, 0.537
- C30U A36G G44A — lower, 0.638
- C30U C33A — lower, 0.672
- C29U U59G — higher, 0.83
- C30G C34U A42U G68A — lower, ≤ 0.5
- C30G C46A U47G C49A G52A G58C U64G A65G A69G — lower, ≤ 0.5
- C30G A69C A70G — lower, ≤ 0.5
- C30U C49U U54A — lower, ≤ 0.5
- C30A A57C C60G — lower, ≤ 0.5
- C30G A36U C61U — lower, 0.504
- C30U C31G C34G C66A — lower, ≤ 0.5
- C30U A43C G52A — lower, 0.516
- C30U A40C U59C A65G — lower, ≤ 0.5
- C30A C46U C55U — lower, 0.573
- C30A C55A C62A — lower, ≤ 0.5
- C30A A40C — higher, 0.712
- C30A C46G G52A G56A — lower, 0.608
- C30U C34G A40C C49G — lower, ≤ 0.5
- C30A C61U — higher, 0.767
- C30G G52C A65C — lower, ≤ 0.5
- C29U U32G — higher, 0.686
- C30U C46U G52C — lower, ≤ 0.5
- C30G A42C U59A C60U — lower, 0.507
- C29U G68C — higher, 0.898
- C30U G56A — higher, 0.942
- C30U C46A G51A — lower, 0.608
- C30G U47C G51A C66U — lower, ≤ 0.5
- C30A C60A — lower, 0.619
- C30A A42U C55U C66A — lower, 0.531
- C30A A42C C66A — higher, 0.719
- C30A G58C G68A — lower, ≤ 0.5
- C29U U64G — higher, 0.748
- C30U G39A A40C U53A — lower, 0.565
- C30U A45U A69U — higher, 0.797
- C30U A45U A69G — lower, 0.566
- C30G U32C — higher, 0.708
- C30A A70C — higher, 1.01
- C30U C60A A70C — lower, ≤ 0.5
- C30A A43G G50C — higher, 0.767
- C30A C60A C62A — lower, ≤ 0.5
- C30A C33A A57U — lower, ≤ 0.5
- C30A U35C A36G A42C C60U C61U — lower, ≤ 0.5
- C30G C34G U35A G68A — lower, ≤ 0.5
- C30G A40U C46U A69G — lower, ≤ 0.5
- C30A C55G C66U — lower, ≤ 0.5
- C30A A40C A43G C49G G63C — lower, ≤ 0.5
- C30A C31U A40U G56C A69C — lower, ≤ 0.5
- C30G C33G C34U A42U A57G A65C — lower, ≤ 0.5
- C30G A57G G68U — lower, ≤ 0.5
- C30G C33A A36U A65C — lower, 0.535
- C30G C31A G63C — lower, 0.546
- C30A A37C C60A — lower, ≤ 0.5
- C30A A36U G38C G39A C66A — lower, ≤ 0.5
- C30G G41C G68A — lower, ≤ 0.5
- C30U G39A A40G U53C G67A — lower, ≤ 0.5
- C30U A37C C60U — lower, 0.548
- C29U G67U — higher, 0.91
- C30A C46A — higher, 1
- C30G C33G C60G C62U — lower, ≤ 0.5
- C30A C60U C66U — lower, ≤ 0.5
- C30A G39U — higher, 0.772
- C30A G39A — higher, 0.833
- C30G A70U — lower, 0.58
- C30U A36U C62G G63A — lower, 0.542
- C30G C33G A42G C49U C61U — lower, 0.663
- C29U U32C C62U A70U — lower, ≤ 0.5
- C30G G41A A65G — lower, ≤ 0.5
- C30U A45G C61A A65U — lower, ≤ 0.5
- C30U A43C A70U — lower, 0.556
- C30G C60U A65G — lower, ≤ 0.5
- C30A U35C U59C G63A — lower, 0.584
- C30U C55A — lower, 0.667
- C30U A36C C46U U53A — lower, ≤ 0.5
- C30A G50C C66U — lower, ≤ 0.5
- C30U G38C U59A — lower, ≤ 0.5
- C30A A42U C55G — lower, ≤ 0.5
- C29U U35A A70C — lower, ≤ 0.5
- C30A C55U G68A — lower, ≤ 0.5
- C30U A43G G51C — lower, ≤ 0.5
- C30G C46A G56A — lower, 0.557
- C30A G50C — lower, 0.594
- C30A G50U — higher, 0.816
- C30G A57U C62U — lower, ≤ 0.5
- C30G A37C C46G A69C — lower, 0.571
- C30U G38C C62G — lower, ≤ 0.5
- C30G U47A G50C A65G G68C — lower, ≤ 0.5
- C30G C46A U47G C49A G52A G58C U64G A65G — lower, 0.528
- C30G A42C C55U — lower, ≤ 0.5
- C30G G38C — higher, 0.741
- C30U A36G C61G — lower, ≤ 0.5
- C30U G50C U59A — lower, ≤ 0.5
- C30G G50U C66U — lower, 0.573
- C30A C49A — higher, 0.699
- C30G A40C A42G — lower, ≤ 0.5
- C30G A42U — lower, 0.666
- C30A A42U — higher, 0.753
- C30A A42C — higher, 0.789
- C30U C46A G63C A70G — lower, ≤ 0.5
- C30U A45C A69U — higher, 0.704
- C30G C34U A45C U53G C61G — lower, ≤ 0.5
- C30G C34A C49G G50A U64A — lower, 0.56
- C30A A43U C61U — lower, 0.602
- C30A G48C C61U — lower, 0.631
- C30G G44C G51C A69U — lower, ≤ 0.5
- C30G G38C G52A C55U — lower, ≤ 0.5
- C30U C55U G67U — lower, ≤ 0.5
- C30U C31U G41C A45G C49U C66U A69G — lower, ≤ 0.5
- C30G A43U G48C C55A C66U — lower, ≤ 0.5
- C30G A42U A45G A69U — lower, ≤ 0.5
- C29U U53A — lower, 0.625
- C30U G52C — lower, 0.593
- C30U A65C — higher, 0.841
- C29U U47G C49G A70G — lower, ≤ 0.5
- C30G G58C C60U A65G — lower, ≤ 0.5
- C30A C62U — higher, 0.886
